# Measured values taken from PMC7555381 (International Journal of Nanomedicine, 2020).
# Key:
# [1] = tested on: Madin–Darby Canine Kidney (MDCK) cells; test: In vitro cytotoxicity; format: cell-based; details: 12 h
# How it was run: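 MDCK cells seeded at 5×10³ cells/well in DMEM with 10% FBS and 1% penicillin/streptomycin, then held 24 h at 37°C. Treated with test formulations diluted in DMEM at 1, 10, 25, 50, 100, 250 and 500 µg/mL drug equivalent, with matching excipient-only controls, for 12 h. WST-8 was added for 2 h and absorbance read at 450 nm. Viability is expressed relative to untreated cells.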
# In vitro drug release = format: physicochemical; details: 37°C, 100 rpm
# How it was run: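 Drug release from the formulation and from free drug was tested in 900 mL of 0.1 N HCl (pH 1.2) or phosphate buffer (pH 6.8). USP apparatus I (basket) was run at 100 rpm and 37±0.2°C. Results are given as cumulative percentage released over time.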
# [2] = tested on: CT26 (murine colon cancer) tumor; test: In vivo tumor growth inhibition in CT26 tumor-bearing mice; parameters: species or system BALB/c mice
# How it was run: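 Female BALB/c mice, 6 weeks old, received 1×10⁶ CT26 cells in PBS in the right dorsal flank. At 70–100 mm³, mice were randomised to seven groups of 14: untreated; IV drug 3.3 or 10 mg/kg once biweekly; oral aqueous drug 10 mg/kg daily; oral formulation at 2.5, 10 or 20 mg/kg equivalent daily, for 21 days. Mice were fasted 4 h before and 2 h after dosing. Caliper volume (width²×length×0.52) was recorded every 3 days. Day-21 tumors were weighed and stained for CD31, PCNA and TUNEL.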
# [3] = tested on: HCT116 (human colon cancer) tumor; test: In vivo tumor growth inhibition in HCT116 tumor-bearing mice; parameters: species or system BALB/c nude mice
# How it was run: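 Female BALB/c nude mice, 6 weeks old, received 1×10⁷ HCT116 cells in PBS in the right dorsal flank. At 70–100 mm³, mice were randomised to the same seven arms: untreated; IV drug 3.3 or 10 mg/kg biweekly; oral aqueous drug 10 mg/kg daily; oral formulation at 2.5, 10 or 20 mg/kg daily, for 21 days. Mice were fasted 4 h before and 2 h after dosing. Caliper volume (width²×length×0.52) was recorded every 3 days, and tumors were weighed at day 21.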
# [4] = CT26, once-biweekly IV 10 mg/kg OP, 21 days
# [5] = HCT116 tumors, day 21, groups OP-IV (10), ODSF (10), ODSF (20)
structure (smiles),measurement,setting,value
"O=C1[O][Pt]2([NH][C@@H]3CCCC[C@H]3[NH]2)[O]C1=O (relative stereo) [OP, cis-[(1R,2R)-1,2-cyclohexanediamine-N,N’] [oxalato(2)-O,O´] platinum]",Cell viability,[1]; 250 µg/mL,74.8±6.82%
same,Cell viability,[1]; 500 µg/mL,55.3±7.79%
same,Concentrations at which cytotoxicity was demonstrated,[1],higher than 100 µg/mL
same,Cumulative drug release,"In vitro drug release; pH 1.2 (0.1 N HCl), at 60 min",exceeded 90%
same,Cumulative drug release,"In vitro drug release; pH 6.8 phosphate buffer, at 120 min",exceeded 90%
same,Inhibition of tumor growth rate compared to the control group,"[2]; CT26, once-biweekly IV 3.3 mg/kg OP, 21 days",40.0%
same,Tumor suppression compared to the OP-S (10) group,[2]; [4],53.3%
same,Tumor suppression compared to the control group,[2]; [4],70.2%
same,Reduction of isolated tumor mass compared to the controls,"[2]; CT26, once-biweekly IV 10 mg/kg OP, day 21",71.7%
same,TUNEL-positive cells (apoptosis) compared to the controls,"[2]; CT26 tumors, day 21, groups ODSF (10), ODSF (20), OP-IV (10)",significant increases in the number of TUNEL-positive cells
same,CD31-positive microvessels (immunohistochemistry),"[2]; CT26 tumors, day 21, groups OP-IV (3.3), OP-S (10), ODSF (10), ODSF (20)",greater numbers of microvessels
same,Numbers of PCNA-positive cells (proliferation),"[2]; CT26 tumors, day 21, groups OP-S, OP-IV (10), ODSF (10), ODSF (20), listed as OP-S",significantly higher
same,Reduction in tumor volume compared to controls,"[3]; HCT116, once-biweekly IV 3.3 mg/kg OP",33.5%
same,Numbers of CD31-positive microvessels compared to the control and OP-S (10) groups,[3]; [5],marked reductions
same,Numbers of PCNA-positive proliferating cells compared to the control and OP-S (10) groups,[3]; [5],marked reductions
same,TUNEL-positive apoptotic cells compared to the control and OP-S (10) groups,[3]; [5],significantly greater numbers of TUNEL-positive apoptotic cells
